Experiment [1] addresses Ionotropic glutamate receptor NMDA 1/2D (Rattus norvegicus, UniProt P35439+Q62645). Briefly: Positive allosteric modulation of recombinant rat GluN1/GluN2D receptor expressed in xenopus laevis oocyte assessed as potentiation of glutamate and glycine-induced current response at holding potential -40mV by two electrode voltage clamp method. The gist of the method:
(§1)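 Two-electrode voltage clamp at -40 mV, 23°C, pH 7.4 Ba²⁺ recording solution, on Xenopus oocytes expressing rat NMDA receptors. Currents were evoked by 100 µM glutamate plus 30 µM glycine, with compound co-applied (DMSO 0.05–0.5% final). Each compound used at least 4 oocytes from at least 2 frogs.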
(Two-electrode voltage clamp holds a large cell at a set potential and records current.)

Experiment [2] deals with Glutamate NMDA receptor; Grin1/Grin2c (Rattus norvegicus) (UniProt P35439+Q00961). Nature of the experiment: Positive allosteric modulation of recombinant rat GluN1/GluN2C receptor expressed in xenopus laevis oocyte assessed as potentiation of glutamate and glycine-induced current response at 30 uM at holding potential -40mV by two electrode voltage clamp method relative to control. The procedure, abridged: as §1

In experiment [3] the target is Ionotropic glutamate receptor NMDA 1/2D (Rattus norvegicus) (UniProt P35439+Q62645). Briefly: Positive allosteric modulation of recombinant rat GluN1/GluN2D receptor expressed in xenopus laevis oocyte assessed as potentiation of glutamate and glycine-induced current response at 30 uM at holding potential -40mV by two electrode voltage clamp method relative to control. The gist of the method:
as §1

The target in experiment [4] is Glutamate NMDA receptor; Grin1/Grin2b (Rattus norvegicus, UniProt P35439+Q00960). Briefly: Positive allosteric modulation of recombinant rat GluN1/GluN2B receptor expressed in xenopus laevis oocyte assessed as potentiation of glutamate and glycine-induced current response at holding potential -40mV by two electrode voltage clamp method. The gist of the method: as §1

The target in experiment [5] is Glutamate NMDA receptor; Grin1/Grin2b (Rattus norvegicus) (UniProt P35439+Q00960). Nature of the experiment: Positive allosteric modulation of recombinant rat GluN1/GluN2B receptor expressed in xenopus laevis oocyte assessed as potentiation of glutamate and glycine-induced current response at 30 uM at holding potential -40mV by two electrode voltage clamp method relative to control. The procedure, abridged: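 Two-electrode voltage clamp at -40 mV, 23°C, pH 7.4 Ba²⁺ recording solution, on Xenopus oocytes expressing rat NMDA receptors. Currents were evoked by 100 µM glutamate plus 30 µM glycine, with compound co-applied (DMSO 0.05–0.5% final). […] Each compound used at least 4 oocytes from at least 2 frogs.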

Experiment [6] deals with Glutamate NMDA receptor; Grin1/Grin2c (Rattus norvegicus, UniProt P35439+Q00961). Briefly: Positive allosteric modulation of recombinant rat GluN1/GluN2C receptor expressed in xenopus laevis oocyte assessed as potentiation of glutamate and glycine-induced current response at holding potential -40mV by two electrode voltage clamp method. The procedure, abridged:
as §1

Molecules are shown by their SMILES.

The term EC50 denotes the concentration that produces a half-maximal response. As a reminder, the Emax is the greatest response seen or fitted, relative to the assay's reference. `CCOc1ccc(OCC2c3ccc(OC(C)C)cc3CCN2C(=S)c2cccc(C(F)(F)F)c2)cc1` (stereo unspecified): the EC50 in experiment [1] worked out at 450 nM; in experiment [4], 720 nM; in experiment [6], 350 nM. Moreover, the maximal effect (Emax) was found to be 141% in experiment [2], 128% in experiment [3] and 190% in experiment [5].
For the compound `CCOc1ccc(OCC2c3ccc(OC(C)C)cc3CCN2C(=O)c2cccc(OC)c2)cc1` (stereo unspecified), the Activity in experiment [2] is 65%; in experiment [3], 44%; in experiment [5] it was 89%.
Regarding `COc1ccc(OCC2c3ccc(OC(C)C)cc3CCN2C(=O)c2cccc(F)c2)cc1` (stereo unspecified), the concentration for a half-maximal effect (EC50) in experiment [4] amounted to 36000 nM.
As for `COc1ccc(OCC2c3ccc(OC(C)C)cc3CCN2C(=O)c2cccc(N)c2)cc1` (stereo unspecified), the Activity was determined as 105% in experiment [2], 107% in experiment [3] and 106% in experiment [5].
For `COc1ccc(OCC2c3ccc(N4CCOCC4)cc3CCN2C(=O)c2cccc(Br)c2)cc1` (stereo unspecified), the concentration for a half-maximal effect (EC50) came out at 4300 nM in experiment [1], 4800 nM in experiment [4] and 3000 nM in experiment [6]. Moreover, the Activity in experiment [2] was found to be 279%; in experiment [3] it was 284%; in experiment [5], 152%. In addition, the Emax was 314% in experiment [2], 425% in experiment [3] and 165% in experiment [5].
Regarding `COc1ccc(OCC2c3ccc(OC(C)C)cc3CCN2C(=O)c2cccc([N+](=O)[O-])c2)cc1` (stereo unspecified), the EC50 in experiment [1] is 3400 nM; in experiment [4], 5300 nM; in experiment [6] it was 2800 nM. The results for the Activity in experiment [2], in experiment [3] and in experiment [5] were 337%, 335% and 198%, respectively. Also, the Emax was 358% in experiment [2], 351% in experiment [3] and 203% in experiment [5].
For `CC(C)Oc1ccc(OCC2c3ccc(OC(C)C)cc3CCN2C(=O)c2cccc(F)c2)cc1` (stereo unspecified), the Activity in experiment [2] was determined as 133%; in experiment [3], 103%; in experiment [5] it was 179%. Also, the maximal response (Emax) in experiment [2] amounted to 135%; in experiment [5], 185%. In addition, the results for the EC50 in experiment [4] and in experiment [6] were 7100 nM and 2700 nM, respectively.
On to `CCOc1ccc(OCC2c3ccc(OC(C)C)cc3CCN2C(=O)c2ccccc2F)cc1` (stereo unspecified), for which the Activity was found to be 68% in experiment [2], 55% in experiment [3] and 61% in experiment [5].
In the same order, the values of `COc1ccc(OCC2c3ccc(OC(C)C)cc3CCN2C(=O)c2ccc(OC)cc2)cc1` (stereo unspecified) are 138%, 114% and 110%.
Turning to `COc1cccc(OCC2c3ccc(OC(C)C)cc3CCN2C(=O)c2cccc(Cl)c2)c1` (stereo unspecified), the EC50 in experiment [1] came out at 5400 nM; in experiment [6], 6200 nM. The Activity in experiment [2] came out at 132%; in experiment [3] it was 125%; in experiment [5] it was 99%. Also, the maximum response (Emax) was determined as 132% in experiment [2] and 125% in experiment [3].
With `CCOc1ccc(OCC2c3ccc(OC(C)C)cc3CCN2C(=O)c2ccccc2)cc1` (stereo unspecified), the Activity stood at 83% in experiment [2], 69% in experiment [3] and 88% in experiment [5].
Taken in the same sequence, the figures for `CCOc1ccc(OCC2c3ccc(OCC)cc3CCN2C(=O)c2cccc(F)c2)cc1` (stereo unspecified) were 77%, 67% and 94%.
On to `COc1ccc(OCC2c3ccc(N(C)C)cc3CCN2C(=O)c2cccc(Cl)c2)cc1` (stereo unspecified), for which the EC50 in experiment [1] was 4400 nM; in experiment [6], 4000 nM. Moreover, the figures for the Activity in experiment [2], in experiment [3] and in experiment [5] were 288%, 322% and 127%, respectively. Also, the Emax in experiment [2] worked out at 315%; in experiment [3], 349%.
On to `CC(C)Oc1ccc(OCC2c3ccc(OC(C)C)cc3CCN2C(=O)c2cccc(C(F)(F)F)c2)cc1` (stereo unspecified), for which the Emax in experiment [2] was 132%; in experiment [5], 157%. The EC50 in experiment [4] was determined as 1500 nM; in experiment [6], 920 nM.
As for `CCOc1ccc(OCC2c3ccc(OC(C)C)cc3CCN2C(=O)c2cccc(C)c2)cc1` (stereo unspecified), the Activity in experiment [2] turned out to be 67%; in experiment [3], 43%; in experiment [5] it was 78%.
For `COc1ccc(OCC2c3ccc(OCC(C)C)cc3CCN2C(=O)c2cccc(Cl)c2)cc1` (stereo unspecified), the EC50 in experiment [1] was determined as 1400 nM; in experiment [4], 1500 nM; in experiment [6], 900 nM.
In the case of `CC(C)Oc1ccc(OCC2c3ccc(OC(C)C)cc3CCN2C(=O)c2cccc(Cl)c2)cc1` (stereo unspecified), the Activity in experiment [2] was determined as 134%; in experiment [3] it was 111%; in experiment [5], 159%. The Emax in experiment [2] was 138%; in experiment [5], 160%. Moreover, the figures for the EC50 in experiment [4] and in experiment [6] were 3800 nM and 1700 nM, respectively.
For the compound `CCOc1ccc(OCC2c3ccc(OC(C)C)cc3CCN2C(=O)c2cccc(F)c2)cc1` (stereo unspecified), the Activity is 104% in experiment [2], 91% in experiment [3] and 147% in experiment [5]. In addition, the EC50 in experiment [4] was found to be 7200 nM. In addition, the Emax in experiment [5] turned out to be 152%.
Take `COc1ccc(OCC2c3ccc(OC(C)C)cc3CCN2C(=O)c2cccc(C(F)(F)F)c2)cc1` (stereo unspecified): the half-maximal effective concentration (EC50) in experiment [1] is 2700 nM; in experiment [4], 6100 nM; in experiment [6], 1700 nM.
Turning to `CCOc1ccc(OCC2c3ccc(OC(C)C)cc3CCN2C(=O)c2ccc(Cl)cc2)cc1` (stereo unspecified), the results for the Activity in experiment [2], in experiment [3] and in experiment [5] were 101%, 88% and 112%, respectively.
Consider `CCOc1ccc(OCC2c3ccc(OC(C)C)cc3CCN2C(=O)c2cccc(-c3ccccc3)c2)cc1` (stereo unspecified), for which the Activity in experiment [2] came to 92%; in experiment [3], 92%; in experiment [5], 112%.
Regarding `CCOc1ccc(OCC2c3ccc(N4CCOCC4)cc3CCN2C(=O)c2cccc(Cl)c2)cc1` (stereo unspecified), the Activity turned out to be 133% in experiment [2], 104% in experiment [3] and 127% in experiment [5].
Consider `COc1ccc(OCC2c3ccc(N(C)C)cc3CCN2C(=O)c2cccc(Br)c2)cc1` (stereo unspecified), for which the EC50 in experiment [1] was determined as 3800 nM; in experiment [6], 2400 nM. Also, the Activity was found to be 285% in experiment [2], 307% in experiment [3] and 99% in experiment [5]. The results for the Emax in experiment [2] and in experiment [3] were 293% and 327%, respectively.
With `CCOc1ccc(OCC2c3ccc(OC(C)C)cc3CCN2C(=O)c2ccccc2Cl)cc1` (stereo unspecified), the Activity in experiment [2] came out at 93%; in experiment [3], 79%; in experiment [5], 67%.
For the compound `CCOc1ccc(OCC2c3ccc(OC(C)C)cc3CCN2C(=O)c2cccc(Br)c2)cc1` (stereo unspecified), the values for the Activity in experiment [2], in experiment [3] and in experiment [5] were 133%, 98% and 136%, respectively. Also, the Emax in experiment [2] stood at 135%; in experiment [5] it was 137%. The half-maximal effective concentration (EC50) worked out at 3400 nM in experiment [4] and 1800 nM in experiment [6].
As to `CCOc1ccc(OCC2c3ccc(OCC)cc3CCN2C(=O)c2cccc(Cl)c2)cc1` (stereo unspecified), the Activity in experiment [2] amounted to 91%; in experiment [3], 75%; in experiment [5], 104%.
As to `CCOc1ccc(OCC2c3ccc(OC(C)C)cc3CCN2C(=O)c2cccc(C(F)(F)F)c2)cc1` (stereo unspecified), the values for the EC50 in experiment [4] and in experiment [6] were 2400 nM and 1300 nM, respectively.
Take `CCOc1ccc(OCC2c3ccc(OC(C)C)cc3CCN2C(=O)c2ccc(F)cc2)cc1` (stereo unspecified): the Activity in experiment [2] was found to be 107%; in experiment [3] it was 90%; in experiment [5] it was 118%.
Turning to `COc1ccc(OCC2c3ccc(OC(C)C)cc3CCN2C(=O)c2cccc(O)c2)cc1` (stereo unspecified), the Activity worked out at 117% in experiment [2], 105% in experiment [3] and 98% in experiment [5].
